In ChEMBL document CHEMBL1127381, “Synthesis and 5-lipoxygenase inhibitory activities of some novel 2-substituted 5-benzofuran hydroxamic acids” (J Med Chem, 1994):

Columns and labels:
[1] = molecular target: T1, Polyunsaturated fatty acid 5-lipoxygenase (Rattus norvegicus, UniProt P12527); test: In vitro inhibition of 5-lipoxygenase (5-HETE) derived from the 9000xg supernatant of RBL broken cell assay; type: cell-based
T1 sequence (P12527 whole entry): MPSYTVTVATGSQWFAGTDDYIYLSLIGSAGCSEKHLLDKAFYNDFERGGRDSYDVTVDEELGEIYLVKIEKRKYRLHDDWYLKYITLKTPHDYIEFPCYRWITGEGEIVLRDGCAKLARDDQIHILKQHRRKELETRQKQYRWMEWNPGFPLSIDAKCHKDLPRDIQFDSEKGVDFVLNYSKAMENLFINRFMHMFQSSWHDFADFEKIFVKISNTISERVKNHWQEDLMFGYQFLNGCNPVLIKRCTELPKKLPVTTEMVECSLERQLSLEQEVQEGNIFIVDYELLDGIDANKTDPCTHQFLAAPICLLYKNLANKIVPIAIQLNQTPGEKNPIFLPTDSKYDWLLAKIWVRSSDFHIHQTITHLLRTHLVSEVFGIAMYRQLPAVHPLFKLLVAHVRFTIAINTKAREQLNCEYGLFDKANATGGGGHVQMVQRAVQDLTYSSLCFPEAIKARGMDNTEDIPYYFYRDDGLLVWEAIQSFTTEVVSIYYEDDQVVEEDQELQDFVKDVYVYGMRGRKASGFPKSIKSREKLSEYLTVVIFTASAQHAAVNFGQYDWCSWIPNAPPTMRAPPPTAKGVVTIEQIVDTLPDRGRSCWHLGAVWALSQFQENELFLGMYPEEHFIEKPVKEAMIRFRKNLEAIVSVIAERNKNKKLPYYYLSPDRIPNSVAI
Method in brief: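 RBL-1 cells grown in suspension, washed, suspended at 5 × 10^7 cells/mL in NaHPO4/CaCl2 buffer, homogenized at 0 °C, spun 9000g for 50 min. Supernatant preincubated with compound 5 min at 37 °C, then [14C]arachidonic acid added and incubated 20 min at 37 °C. Reaction stopped with 2 N formic acid. 5-HETE formation measured radiometrically.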

[2] = molecular target: T2, Polyunsaturated fatty acid 5-lipoxygenase (Mus musculus) (UniProt P48999); test: In vivo inhibition of 5-lipoxygenase (LTC4) in the mouse zymosan peritonitis assay at an oral dose of 30 mg/Kg; type: functional, organism-based
T2 sequence (whole entry): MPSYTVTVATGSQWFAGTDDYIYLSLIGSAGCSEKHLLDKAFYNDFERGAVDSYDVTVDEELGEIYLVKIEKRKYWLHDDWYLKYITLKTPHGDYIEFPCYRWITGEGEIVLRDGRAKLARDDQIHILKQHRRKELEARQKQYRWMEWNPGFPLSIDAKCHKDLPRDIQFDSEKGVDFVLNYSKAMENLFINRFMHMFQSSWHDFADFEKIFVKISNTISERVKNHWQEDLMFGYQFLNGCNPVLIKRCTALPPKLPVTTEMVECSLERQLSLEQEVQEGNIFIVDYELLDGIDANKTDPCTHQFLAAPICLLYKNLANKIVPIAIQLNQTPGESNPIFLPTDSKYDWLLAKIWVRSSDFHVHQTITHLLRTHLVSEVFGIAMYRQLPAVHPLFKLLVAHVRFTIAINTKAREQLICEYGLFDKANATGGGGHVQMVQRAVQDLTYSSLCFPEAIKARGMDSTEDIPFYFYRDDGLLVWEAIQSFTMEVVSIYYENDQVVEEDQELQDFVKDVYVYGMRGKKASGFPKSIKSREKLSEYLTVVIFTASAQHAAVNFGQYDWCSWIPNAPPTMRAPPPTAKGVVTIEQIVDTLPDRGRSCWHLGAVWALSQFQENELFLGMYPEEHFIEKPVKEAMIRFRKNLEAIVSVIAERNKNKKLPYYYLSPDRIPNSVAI
Method in brief: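 Male CD-1 mice (18–25 g) given compound orally in PEG 200. Zymosan-A (3 mg in 0.9% saline) injected ip 1 h later. Mice killed 15 min after zymosan; peritoneum lavaged with 10 μM indomethacin. Fluid extracted in cold 95% ethanol and dried. LTC4 measured by [3H]RIA on 1:20 dilution. Values are mean percent inhibition per animal ± SEM.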

SMILES | IC50 [1] [nM] | inhibition [2] [%] | ED50 [2] [mg/kg]
CCCCCCCCCCc1cc2cc(C(C)N(O)C(C)=O)ccc2o1 (configuration not stated) | 410 | 19.5 | –
CC(c1ccc2oc(-c3ccccc3)cc2c1)N(O)C(=O)CO (configuration not stated) | 700 | – | 27.5
CC(c1cc2ccccc2s1)N(O)C(N)=O (configuration not stated) | – | – | 2.71
CC(=O)N(O)C(C)c1ccc2oc(-c3ccccc3)cc2c1 (configuration not stated) | 490 | – | 22.1
COc1cccc(OC)c1C(=O)N(O)C(C)c1ccc2oc(-c3ccccc3)cc2c1 (configuration not stated) | 3000 | – | –
CC(=O)N(O)C(C)c1ccc(OCCc2ccccc2)cc1 (configuration not stated) | 410 | – | –
COc1cc(-c2cc3cc(C(C)N(O)C(C)=O)ccc3o2)cc(OC)c1OC (configuration not stated) | 310 | 42.1 | –
CC(c1ccc2oc(-c3ccccc3)cc2c1)N(O)C(N)=O (configuration not stated) | 410 | – | 10.3
CC(c1ccc2oc(-c3ccccc3)cc2c1)N(O)C(=O)c1ccccc1 (configuration not stated) | – | 46.2 | –

Continued by falling IC50 [1], values first:

IC50 [1] [nM] | inhibition [2] [%] | ED50 [2] [mg/kg] | SMILES
250 | 29.1 | – | CC(c1ccc2oc(-c3ccccc3)cc2c1)N(O)C(=O)c1cccs1 (configuration not stated)
200 | – | – | COc1ccc(C(=O)N(O)C(C)c2ccc3oc(-c4ccccc4)cc3c2)cc1OC (configuration not stated)
160 | 18.9 | – | CC(=O)OCC(=O)N(O)C(C)c1ccc2oc(-c3ccccc3)cc2c1 (configuration not stated)
160 | – | 18.6 | COCC(=O)N(O)C(C)c1ccc2oc(-c3ccccc3)cc2c1 (configuration not stated)
150 | 37.3 | – | CCCCCCCCCCc1cc2cc(C(C)N(O)C(=O)CCCC(=O)OC)ccc2o1 (configuration not stated)
120 | 25.6 | – | COc1ccc2cc(-c3cc4cc(C(C)N(O)C(C)=O)ccc4o3)ccc2c1 (configuration not stated)
60 | – | – | COC(=O)CCCC(=O)N(O)C(C)c1ccc2oc(-c3ccccc3)cc2c1 (configuration not stated)
50 | – | – | CCOC(=O)CCC(=O)N(O)C(C)c1ccc2oc(-c3ccccc3)cc2c1 (configuration not stated)
50 | – | 17.5 | COc1cc(-c2cc3cc(C(C)N(O)C(N)=O)ccc3o2)cc(OC)c1OC (configuration not stated)
50 | 28.6 | – | CCCCc1cc2cc(C(C)N(O)C(=O)CCCC(=O)OC)ccc2o1 (configuration not stated)
50 | 41.4 | – | CCCCc1cc2cc(C(C)N(O)C(C)=O)ccc2o1 (configuration not stated)
40 | 32.9 | – | CC(c1ccc2oc(-c3ccccc3)cc2c1)N(O)C(=O)c1ccco1 (configuration not stated)
40 | 42.1 | – | COC(=O)CCCC(=O)N(O)C(C)c1ccc2oc(-c3cc(OC)c(OC)c(OC)c3)cc2c1 (configuration not stated)
